# In ChEMBL document CHEMBL1134474, “Synthesis and biological evaluation of novel A-ring modified hexacyclic camptothecin analogues” (J Med Chem, 2001):
# What was measured:
# SK-OV-3 = test: In Vitro cytotoxicity against human ovarian cancer cell line (SK-OV-3); format: functional, cell-based
# Outline: (§1)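 Cells grown in RPMI 1640 with 10% heat-inactivated FBS and penicillin-streptomycin, at 37 °C under 5% CO2. Seeding density set per line from growth curves. Eight concentrations diluted from DMSO stock, 4 days exposure. MTT added for 4 h, formazan dissolved in DMSO, absorbance at 550 nm. […] Three or more determinations.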
# [1] = target: Acetylcholinesterase (Homo sapiens) (UniProt P22303); test: Percent inhibition of acetylcholinesterase using ATCh1 as a substrate; parameters: concentration or dose not given beside the values; conditions: concentration not given here
# Outline: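 AChE (0.05 unit) with 10 mM DTNB and compound at 2 µM in 0.1 M potassium phosphate pH 8.0, preincubated 15 min at 37 °C. Reaction started with 85 µM acetylthiocholine iodide, 15 min at 37 °C. Absorbance at 412 nm, expressed as percent of colour without compound. Three or more determinations.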
# MKN-45 = test: In Vitro cytotoxicity against human stomach cancer cell line (MKN45); format: functional, cell-based; outline: as §1
# WiDr = test: In Vitro cytotoxicity against human colon cancer cell line (WiDr); format: functional, cell-based; outline: as §1
# DNA topoisomerase 1 = target: T1, DNA topoisomerase 1 (Mus musculus, UniProt Q04750); test: Average concentration to cause 50% inhibition of topo 1 using the cleavable complex assay
# T1 sequence (Q04750 whole entry): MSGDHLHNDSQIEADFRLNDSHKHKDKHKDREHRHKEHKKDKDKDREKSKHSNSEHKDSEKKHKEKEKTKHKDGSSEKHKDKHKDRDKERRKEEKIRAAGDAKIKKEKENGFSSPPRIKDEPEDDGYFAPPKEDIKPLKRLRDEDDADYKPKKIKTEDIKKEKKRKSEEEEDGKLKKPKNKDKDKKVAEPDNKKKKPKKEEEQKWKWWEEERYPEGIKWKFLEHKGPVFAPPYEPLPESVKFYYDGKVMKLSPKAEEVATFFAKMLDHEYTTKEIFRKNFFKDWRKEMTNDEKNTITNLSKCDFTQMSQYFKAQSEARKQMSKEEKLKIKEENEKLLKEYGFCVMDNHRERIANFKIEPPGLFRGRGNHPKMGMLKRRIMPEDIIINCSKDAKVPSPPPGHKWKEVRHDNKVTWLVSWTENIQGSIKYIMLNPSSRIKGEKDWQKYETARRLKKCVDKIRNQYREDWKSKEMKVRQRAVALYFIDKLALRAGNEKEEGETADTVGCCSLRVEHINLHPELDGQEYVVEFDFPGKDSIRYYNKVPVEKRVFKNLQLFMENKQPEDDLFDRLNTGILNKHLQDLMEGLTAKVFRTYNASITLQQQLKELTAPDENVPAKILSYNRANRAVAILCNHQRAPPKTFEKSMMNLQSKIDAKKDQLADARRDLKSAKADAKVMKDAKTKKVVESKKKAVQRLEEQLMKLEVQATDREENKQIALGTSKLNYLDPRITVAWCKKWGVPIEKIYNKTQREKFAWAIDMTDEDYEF
# A549 = test: In Vitro cytotoxicity against human lung cancer cell line (A549); format: functional, cell-based; outline: as §1
# NCI-H128 = test: In Vitro cytotoxicity against human lung cancer cell line (H128); format: functional, cell-based; outline: as §1
# SK-BR-3 = test: In Vitro cytotoxicity against human breast cancer cell line (SK-BR-3); format: functional, cell-based; outline: as §1
# [2] = Antitumor activity against MTW0 WiDr xenografts in nude mice at a dose of 10 umol/kg; format: functional, Mus musculus
# Outline: (§2)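 Treatment started about 3 weeks after transplant, at tumor weight 100 to 200 mg. 12 mice per group. Suspended in 0.5% CMC aqueous solution, given i.p. q4d×8 at 10 µmol/kg per injection. Calipers, V = 1/2 × a × b2. Read-outs on day 28: MTW, RTG (MTW28/MTW0), IR = (1 − RTG treated/RTG control) × 100. PR means 50% or greater regression.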
# [3] = Percentage of inhibition rate (IR) against WiDr xenografts in nude mice at a dose of 10 umol/kg; format: functional, Mus musculus; outline: as §2
# [4] = Antitumor activity against MTW28 WiDr xenografts in nude mice at a dose of 10 umol/kg; format: functional, Mus musculus; outline: as §2
# [5] = Relative tumor growth (RTG), calculated by dividing MTW28 by that on day 0 (MTW0) against WiDr xenografts in nude mice at a dose of 10 umol/kg; format: functional, Mus musculus; outline: as §2
# [6] = Percentage of 50% or greater regression (PR) against WiDr xenografts in nude mice at a dose of 10 umol/kg; format: functional, Mus musculus; outline: as §2
# [7] = Percentage of complete regression (CR) against WiDr xenografts in nude mice at a dose of 10 umol/kg; format: functional, Mus musculus; outline: as §2
# Acetylcholinesterase (Homo sapiens), sequence (P22303 whole entry): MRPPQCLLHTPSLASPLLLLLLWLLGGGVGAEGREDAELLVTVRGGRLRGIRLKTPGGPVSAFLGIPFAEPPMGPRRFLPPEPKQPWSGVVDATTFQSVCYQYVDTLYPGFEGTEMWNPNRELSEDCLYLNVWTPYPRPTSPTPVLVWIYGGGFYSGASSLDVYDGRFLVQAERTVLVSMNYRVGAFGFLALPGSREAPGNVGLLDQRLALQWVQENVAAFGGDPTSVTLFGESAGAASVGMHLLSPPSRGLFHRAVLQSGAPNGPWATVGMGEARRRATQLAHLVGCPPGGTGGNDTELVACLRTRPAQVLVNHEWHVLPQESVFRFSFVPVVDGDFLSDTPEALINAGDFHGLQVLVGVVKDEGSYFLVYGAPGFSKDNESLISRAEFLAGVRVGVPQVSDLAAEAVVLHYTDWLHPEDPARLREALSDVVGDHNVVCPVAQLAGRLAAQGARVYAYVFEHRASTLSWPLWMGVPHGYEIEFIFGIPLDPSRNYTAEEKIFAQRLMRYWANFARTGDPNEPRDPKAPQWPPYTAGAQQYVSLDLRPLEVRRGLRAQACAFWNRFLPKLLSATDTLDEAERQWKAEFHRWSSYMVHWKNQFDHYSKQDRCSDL
SMILES,IC50 (SK-OV-3) [µM],inhibition [1] [%],IC50 (MKN-45) [µM],IC50 (WiDr) [µM],IC50 (DNA topoisomerase 1) [µM],IC50 (A549) [µM],IC50 (NCI-H128) [µM],IC50 (SK-BR-3) [µM],Activity [2] [mg],IR [3] [%],Activity [4] [mg],RTG [5],PR [6] [%],CR [7] [%]
CC[C@@]1(O)C(=O)OCc2c1cc1n(c2=O)Cc2cc3c4c(ccc3nc2-1)OCCN4,0.028,13,0.02,0.023,41,0.023,0.013,0.019,,,,,,
CCc1c2c(nc3ccc(O)cc13)-c1cc3c(c(=O)n1C2)COC(=O)[C@]3(O)CC [7-ETHYL-10-HYDROXYCAMPTOTHECIN],0.011,13,0.008,0.014,4,0.016,0.006,0.004,177,98.2,27,0.15,8,75
CC[C@@]1(O)C(=O)OCc2c1cc1n(c2=O)Cc2cc3c(CN(C)C)c(O)ccc3nc2-1 [TOPOTECAN],0.048,20,0.038,0.056,,0.054,0.031,0.026,,,,,,
CC[C@@]1(O)C(=O)OCc2c1cc1n(c2=O)Cc2cc3ccccc3nc2-1 [CAMPTOTHECIN],0.02,23,0.017,0.017,40,0.014,0.018,0.02,,,,,,
CC[C@@]1(O)C(=O)OCc2c1cc1n(c2=O)Cc2cc3c4c(ccc3nc2-1)OCCN4CC#N,0.032,20,0.04,0.03,16,0.037,0.014,0.017,,,,,,
CCN1CCOc2ccc3nc4c(cc3c21)Cn1c-4cc2c(c1=O)COC(=O)[C@]2(O)CC,0.019,9,0.019,0.021,12,0.017,0.013,0.016,,,,,,
CC[C@@]1(O)C(=O)OCc2c1cc1n(c2=O)Cc2cc3c4c(ccc3nc2-1)OCCN4CCN,0.533,17,0.536,0.415,133,0.507,0.174,0.417,,,,,,
CC[C@@]1(O)C(=O)OCc2c1cc1n(c2=O)Cc2cc3c4c(cc(CN(C)C)c3nc2-1)OCCN4,8.63,,9.57,3.19,,8.07,8.5,,,,,,,
CCc1c2c(nc3ccc4c(c13)N(C)CCO4)-c1cc3c(c(=O)n1C2)COC(=O)[C@]3(O)CC,0.142,19,0.152,0.135,1600,0.085,0.076,0.107,,,,,,
CC[C@@]1(O)C(=O)OCc2c1cc1n(c2=O)Cc2cc3c4c(cc(CN5CCOCC5)c3nc2-1)OCCN4,10.6,,15.4,5.34,,9.59,7.44,,,,,,,
CC[C@@]1(O)C(=O)OCc2c1cc1n(c2=O)Cc2cc3c4c(ccc3nc2-1)OCCN4C,0.026,14,0.019,0.023,21,0.021,0.01,0.025,,,,,,
CCc1c2c(nc3ccc4c(c13)NCCO4)-c1cc3c(c(=O)n1C2)COC(=O)[C@]3(O)CC,0.014,12,0.02,0.016,5,0.014,0.007,0.013,176,98.6,21,0.12,25,75
